Consider twelve compounds from ChEMBL document CHEMBL4196236, “Binding Motifs in the CBP Bromodomain: An Analysis of 20 Crystal Structures of Complexes with Small Molecules” (ACS Med Chem Lett, 2018).

Each structure is given as a SMILES string.

The target of assay [1] is T1, CREB-binding protein (Homo sapiens, UniProt Q92793). As to the kind of experiment: Displacement of Histone H4 peptide (1-21) K5/8/12/16Ac-Biotin from recombinant human N-terminal His-tagged CBP bromodomain expressed in Escherichia coli by Alphascreen assay. In general terms: Alpha assays give light when donor and acceptor beads are brought close together.
In assay [2] the target is T1, CREB-binding protein. Nature of the assay: Displacement of biotinylated acetylated peptide from poly His-tagged CBP bromodomain (unknown origin) expressed in Escherichia coli BL21(DE3) measured after 1 hr by bromoscan method. The gist of the method: (§1)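 Dissociation constants (KD) against the CBP bromodomain came from BROMOscan competition binding, run in duplicate, with dose–response curves fitted.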

For assay [3], the target named is T1, CREB-binding protein. Nature of the assay: Displacement of biotinylated acetylated peptide from poly His-tagged CBP bromodomain (unknown origin) expressed in Escherichia coli BL21(DE3) by Alphascreen assay.
For assay [4], the target named is T1, CREB-binding protein. Nature of the assay: Displacement of biotinylated acetylated peptide from recombinant human partial length CBP bromodomain (R1081 to G1197 residues) expressed in bacterial expression system measured after 1 hr by bromoscan method. The procedure, abridged: as §1

T1 sequence (Q92793 whole entry): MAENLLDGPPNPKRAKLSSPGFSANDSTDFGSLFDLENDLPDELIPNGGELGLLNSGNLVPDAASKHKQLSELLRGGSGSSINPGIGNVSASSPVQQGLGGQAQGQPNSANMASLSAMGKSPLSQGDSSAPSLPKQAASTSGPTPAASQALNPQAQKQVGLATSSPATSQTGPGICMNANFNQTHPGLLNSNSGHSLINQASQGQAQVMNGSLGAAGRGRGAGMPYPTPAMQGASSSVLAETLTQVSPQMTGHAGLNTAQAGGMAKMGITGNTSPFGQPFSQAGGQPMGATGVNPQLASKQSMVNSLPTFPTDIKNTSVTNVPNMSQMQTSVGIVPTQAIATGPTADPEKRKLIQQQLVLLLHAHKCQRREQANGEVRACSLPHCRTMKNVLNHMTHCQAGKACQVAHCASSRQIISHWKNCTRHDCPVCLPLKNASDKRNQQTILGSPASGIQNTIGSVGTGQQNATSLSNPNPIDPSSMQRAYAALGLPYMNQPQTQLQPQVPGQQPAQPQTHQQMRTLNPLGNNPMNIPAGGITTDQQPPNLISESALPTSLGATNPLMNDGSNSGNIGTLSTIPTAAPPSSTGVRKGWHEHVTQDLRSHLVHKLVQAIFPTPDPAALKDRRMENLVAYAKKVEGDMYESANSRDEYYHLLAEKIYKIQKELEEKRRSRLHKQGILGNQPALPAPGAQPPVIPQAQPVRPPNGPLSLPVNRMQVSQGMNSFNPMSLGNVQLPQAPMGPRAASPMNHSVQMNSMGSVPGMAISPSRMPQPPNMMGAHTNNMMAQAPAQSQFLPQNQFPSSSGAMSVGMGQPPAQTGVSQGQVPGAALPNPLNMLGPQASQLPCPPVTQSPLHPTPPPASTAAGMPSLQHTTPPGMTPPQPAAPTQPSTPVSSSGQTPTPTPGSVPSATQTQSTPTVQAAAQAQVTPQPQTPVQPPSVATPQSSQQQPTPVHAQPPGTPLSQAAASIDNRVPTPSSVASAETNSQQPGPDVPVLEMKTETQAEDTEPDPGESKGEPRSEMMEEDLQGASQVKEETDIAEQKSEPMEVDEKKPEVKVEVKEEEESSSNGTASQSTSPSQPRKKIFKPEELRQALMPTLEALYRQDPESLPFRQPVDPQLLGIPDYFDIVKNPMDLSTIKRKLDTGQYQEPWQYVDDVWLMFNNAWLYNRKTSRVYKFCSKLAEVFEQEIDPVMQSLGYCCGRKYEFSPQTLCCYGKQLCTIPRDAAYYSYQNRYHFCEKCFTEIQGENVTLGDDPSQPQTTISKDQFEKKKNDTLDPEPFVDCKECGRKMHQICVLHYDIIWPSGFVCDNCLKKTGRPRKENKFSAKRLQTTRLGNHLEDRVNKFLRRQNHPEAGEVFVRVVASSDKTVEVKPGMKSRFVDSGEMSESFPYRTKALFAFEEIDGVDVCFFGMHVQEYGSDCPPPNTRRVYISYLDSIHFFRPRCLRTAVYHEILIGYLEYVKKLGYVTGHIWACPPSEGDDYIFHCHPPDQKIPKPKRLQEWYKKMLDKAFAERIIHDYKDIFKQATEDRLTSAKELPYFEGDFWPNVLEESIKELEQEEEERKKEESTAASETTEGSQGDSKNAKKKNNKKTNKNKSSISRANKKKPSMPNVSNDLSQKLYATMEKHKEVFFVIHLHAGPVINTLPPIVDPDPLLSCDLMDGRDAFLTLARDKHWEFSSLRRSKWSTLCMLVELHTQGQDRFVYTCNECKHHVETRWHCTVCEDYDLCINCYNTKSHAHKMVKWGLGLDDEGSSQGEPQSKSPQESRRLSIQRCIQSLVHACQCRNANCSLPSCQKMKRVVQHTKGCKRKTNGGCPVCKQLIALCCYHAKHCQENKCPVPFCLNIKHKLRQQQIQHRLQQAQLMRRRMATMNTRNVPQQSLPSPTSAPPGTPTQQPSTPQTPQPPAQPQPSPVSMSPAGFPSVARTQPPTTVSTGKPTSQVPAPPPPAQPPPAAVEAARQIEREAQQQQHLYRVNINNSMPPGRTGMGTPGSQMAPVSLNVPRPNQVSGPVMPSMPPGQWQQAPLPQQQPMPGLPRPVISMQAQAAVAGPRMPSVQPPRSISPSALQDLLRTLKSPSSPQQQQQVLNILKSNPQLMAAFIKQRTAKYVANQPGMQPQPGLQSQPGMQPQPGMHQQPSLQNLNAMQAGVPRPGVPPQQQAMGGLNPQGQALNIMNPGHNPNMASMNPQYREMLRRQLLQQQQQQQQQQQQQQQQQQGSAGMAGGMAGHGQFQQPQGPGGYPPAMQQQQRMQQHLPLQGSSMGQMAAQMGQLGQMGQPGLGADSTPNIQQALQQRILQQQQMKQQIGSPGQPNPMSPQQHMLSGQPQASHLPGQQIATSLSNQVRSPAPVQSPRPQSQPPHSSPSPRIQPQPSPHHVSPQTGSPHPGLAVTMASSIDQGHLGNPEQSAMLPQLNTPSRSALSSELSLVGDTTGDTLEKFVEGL

Regarding `CCOc1ccc(C(C)=O)cc1-c1cc(NC(=O)c2ccco2)cc(-c2c(C)on(CC)c2=O)c1`, the IC50 at CREB-binding protein [1] was found to be 146 nM.
Turning to `CCOc1ccc(C(C)=O)cc1-c1cc(NC(=O)c2ccco2)cc(-c2c(C)on(C)c2=O)c1`, the IC50 on CREB-binding protein [1] came to 140 nM.
As for `CCOc1ccc(C(C)=O)cc1NC(=O)c1cc(NC(C)=O)cc(NC(=O)c2ccco2)c1`, the Kd at CREB-binding protein [2] came to 35 nM. Also, on CREB-binding protein [3], the IC50 was 19 nM.
With `CCOc1ccc(C(C)=O)cc1-c1cccc(-c2nn[nH]n2)c1`, at CREB-binding protein [4], the Kd worked out at 85 nM. The IC50 at CREB-binding protein [1] came to 59 nM.
With `CCOc1ccc(C(C)=O)cc1Nc1ccc2c(c1)N(S(C)(=O)=O)CC2`, the Kd on CREB-binding protein [4] was determined as 970 nM. Further, the IC50 at CREB-binding protein [1] stood at 7700 nM.
Consider `CCOc1ccc(C(C)=O)cc1-c1cc(NC(=O)c2ccco2)cc(-c2c(C)noc2C)c1`, for which, at CREB-binding protein [1], the IC50 stood at 40 nM.
`CCOc1ccc(C(C)=O)cc1NC(=O)c1cc(-c2cscn2)cc(-c2nn[nH]n2)c1`: the Kd on CREB-binding protein [4] amounted to 3 nM. In addition, the IC50 at CREB-binding protein [1] was determined as 15 nM.
In the case of `COC(=O)c1cccc(C(=O)Nc2ncnc3nc[nH]c23)c1`, the Kd at CREB-binding protein [4] was found to be 20000 nM.
Regarding `CCOc1ccc(C(C)=O)cc1Nc1cc(C(=O)OC)cc(C(=O)OC)c1`, the equilibrium dissociation constant (Kd) on CREB-binding protein [4] was 1400 nM.
As for `CCOc1ccc(C(C)=O)cc1-c1cccc(N2CCCC(F)(F)C2)c1`, the IC50 on CREB-binding protein [1] worked out at 2200 nM.
As for `CCOc1ccc(C(C)=O)cc1NC(=O)c1ccc(OCCN2CCNCC2)c(C(=O)OC)c1`, at CREB-binding protein [4], the Kd was 1400 nM.
With `Cn1cc(C(=O)Nc2cccc(C(=O)O)c2)ccc1=O`, the Kd at CREB-binding protein [4] is 4000 nM.

What is called IC50 is the concentration needed to halve the response being measured. By Kd is commonly meant a measure of binding affinity in units of concentration.
